According to ChEMBL document CHEMBL5357047, “The development of thymol-isatin hybrids as broad-spectrum antibacterial agents with potent anti-MRSA activity” (RSC Med Chem, 2024):
Converted amounts (≈) assume the structure as drawn.

How the values were obtained:
Format in all cases: functional
Escherichia coli [1] = test: Antibacterial activity against clinically isolated Escherichia coli RBRJ005 assessed as inhibition of bacterial growth at 50 uM measured after 48 hrs by agar well diffusion method; details: read-out: IZ
Staphylococcus aureus [2] = test: Antibacterial activity against clinically isolated Methicillin-resistant Staphylococcus aureus assessed as inhibition of bacterial growth at 50 uM measured after 48 hrs by agar well diffusion method; details: read-out: IZ
Staphylococcus aureus [3] = test: Antibacterial activity against Methicillin-resistant Staphylococcus aureus ATCC 33591 assessed as inhibition of bacterial growth at 50 uM measured after 48 hrs by agar well diffusion method; details: read-out: IZ
Method in brief: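 Agar well diffusion on Mueller Hinton agar seeded with bacteria at 0.5 McFarland. […] Incubated 48 h at 37 °C aerobically; zone of inhibition diameter (mm) measured. Triplicate.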

Escherichia coli [4] = test: Antibacterial activity against clinically isolated Escherichia coli RBRJ013 assessed as inhibition of bacterial growth at 50 uM measured after 48 hrs by agar well diffusion method; details: read-out: IZ
Pseudomonas aeruginosa = test: Antibacterial activity against Pseudomonas aeruginosa MTCC 424 assessed as inhibition of bacterial growth at 50 uM measured after 48 hrs by agar well diffusion method; details: read-out: IZ
Klebsiella pneumoniae [5] = test: Antibacterial activity against clinically isolated Klebsiella pneumoniae RBRJ024 assessed as inhibition of bacterial growth at 50 uM measured after 48 hrs by agar well diffusion method; details: read-out: IZ
Acinetobacter baumannii = test: Antibacterial activity against clinically isolated Acinetobacter baumannii RBRJ027 assessed as inhibition of bacterial growth at 50 uM measured after 48 hrs by agar well diffusion method; details: read-out: IZ
Klebsiella pneumoniae [6] = test: Antibacterial activity against Klebsiella pneumoniae MTCC 109 assessed as inhibition of bacterial growth at 50 uM measured after 48 hrs by agar well diffusion method; details: read-out: IZ
Escherichia coli [7] = test: Antibacterial activity against Escherichia coli MTCC 119 assessed as inhibition of bacterial growth at 50 uM measured after 48 hrs by agar well diffusion method; details: read-out: IZ
Enterobacter cloacae = test: Antibacterial activity against clinically isolated Enterobacter cloacae RBRJ017 assessed as inhibition of bacterial growth at 50 uM measured after 48 hrs by agar well diffusion method; details: read-out: IZ
Klebsiella pneumoniae [8] = test: Antibacterial activity against clinically isolated Klebsiella pneumoniae RBRJ019 assessed as inhibition of bacterial growth at 50 uM measured after 48 hrs by agar well diffusion method; details: read-out: IZ
[9] = tested on: Staphylococcus epidermidis; test: Antibacterial activity against Staphylococcus epidermidis MTCC 435 assessed as inhibition of bacterial growth at 50 uM measured after 48 hrs by agar well diffusion method; details: read-out: IZ
Enterococcus faecalis [10] = test: Antibacterial activity against clinically isolated Enterococcus faecalis RBRJ015 assessed as inhibition of bacterial growth at 50 uM measured after 48 hrs by agar well diffusion method; details: read-out: IZ
Enterococcus faecalis [11] = test: Antibacterial activity against Enterococcus faecalis MTCC 439 assessed as inhibition of bacterial growth at 50 uM measured after 48 hrs by agar well diffusion method; details: read-out: IZ
Staphylococcus aureus [12] = test: Antibacterial activity against clinically isolated Staphylococcus aureus RBRJ010 assessed as inhibition of bacterial growth at 50 uM measured after 48 hrs by agar well diffusion method; details: read-out: IZ
Staphylococcus aureus [13] = test: Antibacterial activity against Staphylococcus aureus MTCC 740 assessed as inhibition of bacterial growth at 50 uM measured after 48 hrs by agar well diffusion method; details: read-out: IZ
Staphylococcus aureus [14] = test: Bactericidal activity against Staphylococcus aureus MTCC 740 assessed as inhibition of bacterial growth measured after 48 hrs by agar plate method
Method in brief: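 MBC: aliquots from microdilution wells without colour change subcultured on drug-free Mueller Hinton agar, 48 h at 37 °C aerobically. MBC is the lowest concentration with no visible growth. Triplicate.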

Staphylococcus aureus [15] = test: Antibacterial activity against Staphylococcus aureus MTCC 740 assessed as inhibition of bacterial growth measured after 48 hrs by broth microdilution method
Staphylococcus aureus [16] = test: Antibacterial activity against clinically isolated Staphylococcus aureus RBRJ010 assessed as inhibition of bacterial growth measured after 48 hrs by broth microdilution method
Staphylococcus aureus [17] = test: Bactericidal activity against clinically isolated Staphylococcus aureus RBRJ010 assessed as inhibition of bacterial growth measured after 48 hrs by agar plate method
Method in brief: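 MBC: 10 μL from wells showing no INT colour change after broth microdilution subcultured on drug-free Mueller Hinton agar, 48 h at 37 °C aerobically; lowest concentration with no visible growth taken as MBC (μM). Triplicate.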

SMILES	zone of inhibition at 50 µM (Escherichia coli [1]) [mm]	zone of inhibition at 50 µM (Staphylococcus aureus [2]) [mm]	zone of inhibition at 50 µM (Staphylococcus aureus [3]) [mm]	zone of inhibition at 50 µM (Escherichia coli [4]) [mm]	zone of inhibition at 50 µM (Pseudomonas aeruginosa) [mm]	zone of inhibition at 50 µM (Klebsiella pneumoniae [5]) [mm]	zone of inhibition at 50 µM (Acinetobacter baumannii) [mm]	zone of inhibition at 50 µM (Klebsiella pneumoniae [6]) [mm]	zone of inhibition at 50 µM (Escherichia coli [7]) [mm]	zone of inhibition at 50 µM (Enterobacter cloacae) [mm]	zone of inhibition at 50 µM (Klebsiella pneumoniae [8]) [mm]	zone of inhibition at 50 µM [9] [mm]	zone of inhibition at 50 µM (Enterococcus faecalis [10]) [mm]	zone of inhibition at 50 µM (Enterococcus faecalis [11]) [mm]	zone of inhibition at 50 µM (Staphylococcus aureus [12]) [mm]	zone of inhibition at 50 µM (Staphylococcus aureus [13]) [mm]	MBC (Staphylococcus aureus [14]) [µM]	MIC (Staphylococcus aureus [15]) [µM]	MIC (Staphylococcus aureus [16]) [µM]	MBC (Staphylococcus aureus [17]) [µM]
COc1ccc2c(c1)C(=O)C(=O)N2CCCCn1cc(COc2cc(C)ccc2C(C)C)nn1	14.2	15.2	13.2	11.3	11.3	11.3	10.2	14.7	14.4	10.9	12.2	12.6	13.2	11.2	13.2	19	–	–	–	–
Cc1ccc(C(C)C)c(OCc2cn(CCCCN3C(=O)C(=O)c4ccccc43)nn2)c1	13.6	19.6	19	11.5	13.7	15.6	11.2	15.2	16.5	12.6	14.4	16.2	17.6	13.2	16.2	22.1	31.2 (≈ 13.5 µg/mL)	15.6 (≈ 6.75 µg/mL)	–	–
Cc1ccc(C(C)C)c(OCc2cn(CCN3C(=O)C(=O)c4cc(Cl)ccc43)nn2)c1	13.2	14.3	14.6	13.1	14.1	13.6	12	15.1	13.6	14.2	15.2	16.2	15.2	11.2	19.6	19.3	–	–	–	–
Cc1ccc(C(C)C)c(OCc2cn(CCCCN3C(=O)C(=O)c4cc(C)ccc43)nn2)c1	13.1	15.8	14.2	11.4	12.9	12.2	10.4	15.4	15.5	11.6	13.2	11.4	15.3	12.4	14.6	19.5	–	–	–	–
Cc1ccc(C(C)C)c(OCc2cn(CCN3C(=O)C(=O)c4cc(I)ccc43)nn2)c1	10.3	13.2	13.1	11.3	10.4	12.2	12.1	12.7	11.3	13.1	11.6	13.4	12.9	12.2	14.1	15.2	–	–	–	–
Cc1ccc(C(C)C)c(OCc2cn(CCN3C(=O)C(=O)c4cc(Br)ccc43)nn2)c1	12.5	14.2	13.3	13.2	14	12.3	12.5	13.2	12.5	13.3	11.2	15.3	12.4	13.6	16.4	16.2	–	–	–	–
Cc1ccc(C(C)C)c(OCc2cn(CCN3C(=O)C(=O)c4cc(F)ccc43)nn2)c1	14.3	16.6	15.3	14.2	14.2	13.2	11.9	15.2	13.3	14.2	14.2	17.3	19.3	15.1	19.2	20.3	125 (≈ 52.8 µg/mL)	62.5 (≈ 26.4 µg/mL)	–	–
Cc1ccc(C(C)C)c(OCc2cn(CCCCN3C(=O)C(=O)c4cc(Br)ccc43)nn2)c1	11.8	13.5	13.1	11	11.3	10.9	10.7	13.5	11.1	11.1	11.4	14.2	13.8	10.3	11.2	18.1	–	–	–	–
Cc1ccc(C(C)C)c(OCc2cn(CCCCN3C(=O)C(=O)c4cc(Cl)ccc43)nn2)c1	12.3	14.2	13.6	11.4	12.4	10.3	11.1	13.2	10.3	11.5	12.3	14.3	13.4	11.2	12.6	18.4	–	–	–	–
Cc1ccc(C(C)C)c(OCc2cn(CCN3C(=O)C(=O)c4cc(C)ccc43)nn2)c1	12.7	16.2	16	11.4	11.3	15.7	12.7	16.6	17.1	14.2	15.4	19.6	16.3	14.3	21.2	18.2	–	–	31.2 (≈ 13.1 µg/mL)	62.5 (≈ 26.2 µg/mL)
Cc1ccc(C(C)C)c(OCc2cn(CCCCN3C(=O)C(=O)c4cc(I)ccc43)nn2)c1	10.4	13.5	14	10.9	10.6	10.1	10.1	12.2	10.2	10.2	10.7	13.5	11.2	10.1	11.9	16.9	–	–	–	–
Cc1ccc(C(C)C)c(OCc2cn(CCCCN3C(=O)C(=O)c4cc(F)ccc43)nn2)c1	12.2	16.2	16.4	11.1	12.2	11.3	11.8	14.4	11.2	12.5	13.2	15.1	14.6	10	12.2	19.2	–	–	–	–
